# Compound activity deposited in PubChem BioAssay by several laboratories.
# HSF1 inhib: HSF1 inhibition; NIH3T3-HGL HSE-luciferase, MG132-induced, luminescence 8 h; active compounds read low; activity change, negative = inhibition, % at 7.5 µM (by protocol); 0.77% of 300,000 active; AID 2098;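 active = more than half of replicate wells show activity change below -50%, luminescence cut by over half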;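 note: luciferase reports HSF-1 transcriptional activity via heat shock element; 0% = median of DMSO wells and -100% = zero luminescence signal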
# NS3 helicase inh: blocks Hepatitis C virus NS3 helicase unwinding. inhibition, % at 10.9 µM. NS3 helicase DNA unwinding, Cy5 molecular beacon fluorescence. AID 1800. 0.56% of 290,000 active;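 active = inhibition above the mean of all tested compounds plus 3 SD, set per campaign, cut at about 35% in these data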;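 note: 0% = DMSO wells and 100% = thioflavine S control wells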
#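 assay system = NS3 helicase fragment of HCV | buffer or medium = MOPS pH 6.5, MgCl2, DTT, Tween20, BSA | timing = 60 min unwinding reaction at 25 °C after ATP addition | signal = Cy5 beacon fluorescence read at start and 1 h | read-out basis = % inhibition of unwinding | control set = low DMSO, high thioflavine S at 110 µM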
# HCV core dimer: blocks dimerization of HCV core protein | TR-FRET GST/Flag-core106 dimerization, 1536-well | inhibition, % at 5 µM | 0.33% of 300,000 active | AID 1899;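 active = inhibition above the mean of all tested compounds plus 3 SD, set per screening campaign, cut at about 45% in these data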
#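 System – GST-tagged and Flag-tagged HCV core protein residues 1-106 · Repeats – one well for each compound · Technique – TR-FRET 671 and 617 nm emission · Doses – one concentration, 5 µM, in 0.5% DMSO · Times – 4 h, 22.5 °C incubation · Also added – Eu donor and XL665 acceptor anti-tag antibodies · Measure – percent inhibition of core106 dimerization signal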
# HSF1 activator: increases HSF-1 driven luciferase reporter signal; NIH3T3-HGL HSF-1 luciferase reporter, MG132, 8 h; 100% = twice DMSO control signal; activation, % at 9 µM; 1.7% of 300,000 active;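 active = mean replicate activation of at least 50% with a set share of replicates each reaching 50%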;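 note: 0% = median of the neutral control wells and 100% = twice that signal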
# FID counter: counter-screen for HCV NS3 helicase inhibitors: DNA intercalator displacement; AID 1845; DNA fluorescent intercalator displacement, fluorescence; inhibition, % at 7.9 µM; 0.17% of 290,000 active; in the data active = inhibition above about 37%;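 note: 0% = vehicle and 100% = reference compound; higher means more ethidium bromide displaced from hairpin DNA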
# HSP90 refold inh: HSP90 refolding inhibition in rabbit reticulocyte lysate; luciferase refolding luminescence, 3 h; inhibition, % at 5.6 µM; 0.91% of 290,000 active;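 active = inhibition above the screen-wide mean plus 3 SD, computed separately per campaign, cut at about 16% in these data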;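 note: 0% = DMSO wells and 100% = 60 µM geldanamycin wells; inhibitors lower the luminescence because luciferase stays unfolded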
# The depositor's hits bear a star; ? = inconclusive; · = no result shown. Sampled rows, rich in hits. Any-hit rate of the full collection: about 3.9%.
SMILES,HSF1 inhib,NS3 helicase inh,HCV core dimer,HSF1 activator,FID counter,HSP90 refold inh
Cc1cccnc1CN1CCN(Cc2nc(Cc3cccc(F)c3)no2)CC1,-6.9,0.0,-4.9,-16.4,-9.5,-1.0
O=C(Nc1cccc(-c2nnc(-c3ccccc3)o2)c1)c1ccc(Br)o1,-0.9,-6.0,5.0,-10.2,-14.6,5.7
Cc1ccc(CC2CC(=O)N(Cc3ccco3)C2=O)cc1 (stereo unspecified),41.7,-3.1,28.0,72.7*,5.4,1.7
C/C=C/C=C/C(=O)Nc1cccc(C2=NOC3(C2)C[C@H](C(N)=O)N(C(=O)CC(c2ccccc2)c2ccccc2)C3)c1 (stereo partly specified),-3.7,·,47.9*,-0.1,·,·
O=C(CN1C(=O)/C(=C2\SC(=S)N(CCS(=O)(=O)O)C2=O)c2ccccc21)Nc1cccc(Br)c1,2.8,31.8,-12.9,8.4,57.6*,-1.4
CC(C)(C)NC(=S)N/N=C/c1cc(Br)c(O)c(Br)c1,-0.7,3.8,0.3,-7.7,-5.5,7.9
CC(C)(C)c1ccc(OCC(=O)NN2Cc3ccccc3C2=N)cc1,37.7,-14.2,-0.2,91.9*,11.2,0.9
COc1ccc(/C=C2\NC(=O)C(C=NCc3ccccc3)=C2O)cc1,6.9,-9.9,-18.2,25.4,-10.1,-3.0
CCOc1ccc(N(Cc2cc3cc(OC)ccc3[nH]c2=O)C(=O)C2CCCO2)cc1 (stereo unspecified),·,-2.1,5.8,·,-26.3,1.1
Cc1ccc(S(=O)(=O)N(C)c2ccc(C)c([N+](=O)[O-])c2)cc1,30.2,1.8,6.0,70.0*,-19.6,3.4
CCOc1ccc(NC(=S)N2CCC(c3ccc(C)cc3)C2)cc1 (stereo unspecified),-3.6,-10.1,1.7,-26.8,-25.3,2.3
CC1CCCCN1C(=O)COc1ccc(F)cc1 (stereo unspecified),10.4,-0.6,-0.6,9.1,-2.3,-2.8
O=C(CN1CCCN(S(=O)(=O)c2ccc(Br)cc2)CC1)Nc1ccc2cn[nH]c2c1,4.0,-17.0,·,3.2,-19.6,6.2
COc1cccc(NC(=O)COC(=O)C2C3CC4OC(=O)C2C4C3)c1 (stereo unspecified),-9.7,25.4,0.6,-7.6,-14.7,5.4
COc1cccc(C(=O)Nc2cc3c(cc2Cl)OCCCO3)c1,18.4,-6.4,0.1,54.0*,-22.3,1.1
COc1ccc(C(=O)N/C(=C\c2cn(S(=O)(=O)N(C)C)c3ccccc23)C(=O)N2CCN(C)CC2)cc1,-5.8,-14.8,-5.3,3.6,11.2,-1.0
CCCc1ccc(C(C)NC(=S)NC2CCCCC2)cc1 (stereo unspecified),4.9,-1.3,·,42.6,-38.0,-4.7
Cc1ccc(CNC(=O)C(=O)NCC2OCCN2S(=O)(=O)c2ccc(Br)cc2)cc1 (stereo unspecified),1.4,-30.9,0.2,14.7,-39.1,2.4
C=CCOc1cccc(C2C(C(=O)c3ccco3)=C(O)C(=O)N2Cc2ccncc2)c1 (stereo unspecified),5.9,4.2,10.8,6.3,-19.0,0.1
Cn1c2ccc(F)cc2c2ncn(CCN3CCOCC3)c(=O)c21,78.5,0.6,-8.7,159.9*,-9.2,3.5
C=CCn1c(SCC(=O)N(C)C)nc2cc(C(=O)O)ccc2c1=O,-5.9,-2.4,-0.6,-8.7,-2.4,-1.6
CCOC(=O)c1ccc2nc(NC(C)=O)sc2c1,9.8,-4.0,-2.5,?,1.2,-1.6
CCOC(=O)/C=C(\C)N1N=C(c2ccccc2)CC1c1ccccc1 (stereo unspecified),34.6,10.2,4.9,64.6*,-11.2,-1.4
CCn1c(=O)cc(SCC(=O)N2CCN(C3CCCCC3)CC2)c2ccccc21,29.6,-5.6,-1.0,61.7*,-4.7,6.9
CCOC(=O)c1ccc(NC(=S)NC(=O)C2CCCC2)cc1,-74.1*,3.8,-7.0,-80.3,-19.6,1.6
SMILES,HSF1 inhib,NS3 helicase inh,HCV core dimer,HSF1 activator,FID counter,HSP90 refold inh
COC(=O)[C@H](CCSC)NC(=O)Nc1cccc(C)c1C,40.4,-11.3,-0.6,96.1*,-2.2,-3.2
CCOC(=O)c1ccc(-n2[nH]c(-c3ccccc3)cc2=O)cc1,-72.0*,9.3,-1.5,-77.9,-5.0,7.2
C=CCNc1nc2ccccc2nc1NS(=O)(=O)c1ccc(OC)cc1,5.3,11.4,-7.2,-2.9,-20.6,1.4
O=C(Nc1ccc2c(c1)OCO2)NC1(C(F)(F)F)Oc2ccccc2O1,4.6,-0.4,3.1,19.7,-1.1,-1.9
Clc1nc(-c2ccccc2)cc(-c2ccccc2)n1,0.9,4.8,-3.8,40.4,-2.0,2.4
COc1cc(/C=C(\C#N)c2nc3ccccc3[nH]2)ccc1Oc1ccc([N+](=O)[O-])cn1,27.9,1.7,9.3,62.2*,-1.0,0.8
COc1ccc(Nc2cc(C(=O)NCCCN3CCOCC3)c3ccccc3n2)cc1,-2.6,-19.3,-11.2,12.1,17.8,-4.4
O=C(CCC1CCCCC1)Nc1ccccc1O,45.3,4.3,-4.2,58.9*,-3.0,-0.2
Cc1ccc(Nc2nc3ccc(Cl)cc3n3cnnc23)cc1F,-12.7,-16.8,11.9,13.4,-10.4,-0.9
Cc1cccc(NC(=O)CSc2cccc3cccnc23)c1,-3.7,-9.7,-10.4,16.9,-19.6,3.1
CCOc1ccc(C(=O)N(Cc2ccc(OC)cc2)Cc2cc3cc(OC)ccc3[nH]c2=O)cc1,39.6,-1.5,10.7,64.8*,0.2,3.6
CC1CC(C)CN(C(=O)c2cc3cc(Br)cc(Br)c3o2)C1 (stereo unspecified),33.9,-11.6,11.4,66.6*,-4.3,-10.4
Cc1ccc(C(=O)Cn2cnc3ccccc3c2=O)cc1C,22.2,0.1,0.8,40.7,-11.8,-1.9
O=C(COC(=O)c1cc2c(s1)CCCC2)Nc1ccc(Cl)cn1,3.0,-11.7,10.1,-12.5,2.3,0.3
COc1ccc(OCc2n(CC(=O)OC3CC(C)CCC3C(C)C)c3ccccc3[n+]2C)cc1 (stereo unspecified),0.4,-75.7,-7.5,5.7,40.3*,4.7
Cc1ccc(NC(=O)CN(C)C2CCCCC2)cc1Cl,-81.7*,-4.1,·,-84.4,22.6,0.6
O=C1N/C(=C\c2ccc(O)cc2)C(O)=C1C=NCc1ccccc1,41.4,-17.0,-4.5,64.1*,4.6,1.0
COC(=O)c1ccc(COc2ccccc2/C=N/NC(=O)c2cccnc2)cc1,12.8,-10.1,2.2,21.6,-6.3,3.3
COc1ccc(C(=O)Nc2ccccc2C(N)=O)cc1,8.3,3.2,-2.6,19.5,-3.0,-7.4
Cn1c2ccccc2c2ncn(CCC3=CCCCC3)c(=O)c21,36.5,1.1,3.4,61.0*,-17.8,6.4
COc1ccc(NS(=O)(=O)c2cc(NC(=O)c3cccc(OCc4c(C)noc4C)c3)ccc2OC)cc1,18.0,-5.9,11.0,57.0*,-18.6,4.4
CCCC12CN3CC(C)(CN(C1)C3c1ccc(OC)cc1)C2=O (stereo unspecified),-11.4,5.3,-1.4,-5.6,-8.6,0.5
CC(=O)Nc1ccc(N=Nc2ccccc2)cc1,22.3,0.2,0.2,59.7*,-2.8,-4.1
c1ccc2c(Nc3nc(N4CCOCC4)c4ccccc4n3)cccc2c1,-10.5,-46.2,4.4,19.7,5.3,2.7
COc1cc(/C=C(\C#N)C(=O)Nc2cccc(C(=O)O)c2)ccc1OCc1ccc(F)cc1,50.9,-9.9,14.0,77.4*,7.7,1.1
Cc1ccc(C(=O)Nc2cccc(-c3cnc4ccccc4n3)c2)cc1,-61.5*,4.0,7.0,-66.5,-2.3,-0.7
CCCC(NS(=O)(=O)c1ccc(-c2ccc(=O)[nH]n2)s1)c1cccs1 (stereo unspecified),-4.3,4.6,6.2,-8.4,-35.8,-1.3
CCOc1ccccc1NC(=O)COC(=O)C1CC(=O)N(c2c(C)cccc2C)C1 (stereo unspecified),5.1,-3.8,-2.4,-9.8,-31.8,-3.6
